Screening data (PubChem)
DNA FID counter: fluorescent intercalator displacement, NS3 helicase counter-screen; DNA fluorescent intercalator displacement, fluorescence; inhibition, % at 7.9 µM; 290,000 compounds, 0.17% hits; in the data active means inhibition above about 37%;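 further: 0% = vehicle and 100% = reference compound; higher means more ethidium bromide displaced from hairpin DNA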
NS3 helicase inh: blocks Hepatitis C virus NS3 helicase unwinding; NS3 helicase DNA unwinding, Cy5 molecular beacon fluorescence; inhibition, % at 10.9 µM; 290,000 compounds, 0.56% hits; AID 1800;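 active means inhibition above the mean of all tested compounds plus 3 SD, set per campaign, cut at about 35% in these data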;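 further: 0% = DMSO wells and 100% = thioflavine S control wells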
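Assay system: hepatitis C virus NS3 helicase domain fragment enzyme. Also added: annealed dual-labelled DNA beacon duplex, ATP-started. Timing: 1 h reaction at 25 °C, ATP-initiated. Technique: Cy5 fluorescence at 0 and 60 min, beacon hairpin quenching. Evaluation: % inhibition of unwinding. Replication: one well per compound.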
UBC9 SUMO inh: SUMOylation inhibition; P63279; HTRF SUMOylation assay, SAE1/SAE2 + UBC9, in vitro; inhibition, % at 35 µM; 290,000 compounds, 0.36% hits; in the data active means inhibition above about 50%, passing the limit was not always enough
Target sequence (P63279 whole entry, looked up): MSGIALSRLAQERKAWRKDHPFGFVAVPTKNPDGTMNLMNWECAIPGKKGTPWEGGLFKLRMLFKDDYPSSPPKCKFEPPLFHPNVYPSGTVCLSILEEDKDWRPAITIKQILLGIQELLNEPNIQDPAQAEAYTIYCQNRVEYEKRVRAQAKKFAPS
VIM-2 inhibitor: inhibitors of Pseudomonas aeruginosa VIM-2 metallo-beta-lactamase. purified VIM-2, nitrocefin hydrolysis, epi-absorbance fluorescence. inhibition, % at 5.6 µM. 290,000 compounds, 0.89% hits;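 active means inhibition above the mean of all tested compounds plus 3 SD, cutoff set per screening run, cut at about 7.5% in these data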;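 further: red hydrolysis product quenches plate fluorescence so inhibitors raise well fluorescence; 0% = enzyme with DMSO and 100% = DMSO without enzyme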
IMP-1 inh-1: blocks Pseudomonas aeruginosa IMP-1 metallo-beta-lactamase; purified IMP-1, nitrocefin hydrolysis, epi-absorbance fluorescence; inhibition, % at 5.6 µM; 290,000 compounds, 0.45% hits; AID 1556;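 active means inhibition above the mean plus 3 SD of all compounds in the same screening run, cut at about 4.5% in these data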;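 further: 0% = IMP-1 with DMSO and 100% = DMSO wells lacking enzyme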
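System: Purified recombinant IMP-1 metallo-beta-lactamase enzyme | Measured by: Fluorescence quenching readout, ex 480/em 530 nm | Replication: Singlicate | Incubation: 15 min preincubation plus 25 min reaction at 25 °C | Evaluation: Percent inhibition from optical density relative to buffer-blank wells | Benchmarks: DMSO with and without IMP-1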
IMP-1 inh-2: blocks IMP-1 metallo-beta-lactamase in VIM-2 selectivity screen. shares compounds with VIM-2 inhibitor. purified IMP-1, nitrocefin hydrolysis, epi-absorbance fluorescence. 1,300 tested, under 10 active. inhibition, % at 5.6 µM. AID 1856; call rule not given here;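 further: 0% = enzyme with vehicle and 100% = vehicle without enzyme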
VIM-2 FRET inh: counter-screen for VIM-2 inhibitors: epi-absorbance artifacts via FRET; shares compounds with VIM-2 inhibitor; purified VIM-2, CCF2 FRET substrate hydrolysis; inhibition, % at 5.6 µM; 1,300 compounds, 23% hits; AID 1857;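 active means inhibition above the mean of all tested compounds plus 3 SD, cut at about 19% in these data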;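 further: 0% = VIM-2 plus DMSO and 100% = no enzyme wells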
TEM-1 counter: blocks E. coli TEM-1 beta-lactamase in VIM-2 selectivity screen; inhibition, % at 5.6 µM; 1,300 compounds, 3% hits; shares compounds with VIM-2 inhibitor; Purified TEM-1, nitrocefin hydrolysis, epi-absorbance fluorescence;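 active means inhibition above that campaign's mean inhibition plus 3 SD, cut at about 0.46% in these data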;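 further: 0% = TEM-1 with DMSO and 100% = TEM-1 with 100 µM potassium clavulanate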
Target sequence (P62593 whole entry, looked up): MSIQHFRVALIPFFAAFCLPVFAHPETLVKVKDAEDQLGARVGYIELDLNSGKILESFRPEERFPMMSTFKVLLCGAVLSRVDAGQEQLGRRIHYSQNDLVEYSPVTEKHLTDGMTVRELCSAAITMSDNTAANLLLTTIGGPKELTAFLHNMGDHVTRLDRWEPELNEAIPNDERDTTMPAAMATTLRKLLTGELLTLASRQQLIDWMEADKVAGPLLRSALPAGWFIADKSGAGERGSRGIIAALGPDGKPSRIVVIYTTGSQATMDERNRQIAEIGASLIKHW
VIM-2 confirm 2: confirmation of P. aeruginosa VIM-2 metallo-beta-lactamase inhibitors; shares compounds with VIM-2 inhibitor; purified VIM-2, nitrocefin hydrolysis, epi-absorbance; inhibition, % at 5.6 µM; 1,300 compounds, 96% hits; AID 2187;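 active means inhibition of the VIM-2 beta-lactamase enzyme above about 11% from the earlier first-round screen, limit read from the data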;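 further: 0% = VIM-2 with DMSO and 100% = buffer wells without enzyme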
The depositor's hits bear a star; nt = no result given. Only some compounds are listed: those with a hit (about 2.1% of all), similar ones and a draw of the others.

SMILES	DNA FID counter	NS3 helicase inh	UBC9 SUMO inh	VIM-2 inhibitor	IMP-1 inh-1	IMP-1 inh-2	VIM-2 FRET inh	TEM-1 counter	VIM-2 confirm 2
C=CCCN(C(C(=O)OC)C(C)C)S(=O)(=O)c1ccccc1Br (stereo not given)	nt	nt	-22	nt	nt	nt	nt	nt	nt
Cc1ccc2occ(/C=N/NC(=O)c3ccc(Cl)cc3)c(=O)c2c1	-7	26	7	-4	0	nt	nt	nt	nt
OCCCc1n[nH]c(=S)n1-c1ccccc1	6	2	10	23*	-2	-3	38*	-7	27*
COc1ccc(-c2nc(C#N)c(NCCCn3ccnc3)o2)cc1OC	0	-3	18	17*	0	-2	-15	-5	43*
O=C(COc1ccc2ccc(=O)oc2c1)NC1CCN(Cc2ccccc2)CC1	0	-6	12	0	-3	nt	nt	nt	nt
N#Cc1ccccc1NC(=O)CSc1nnc(-c2ccncc2)o1	0	-10	-2	0	-2	nt	nt	nt	nt
CCCn1c(C(O)c2ccc(OC)cc2)nc2ccccc21 (stereo not given)	-13	2	13	-1	-3	nt	nt	nt	nt
N=c1c(C(=O)NCC2CCCO2)cc2c(=O)n3ccccc3nc2n1Cc1ccccc1 (stereo not given)	10	8	17	7	-2	nt	nt	nt	nt
Cc1ccc(C(=O)CNc2ccc(C)c(Cl)c2)cc1	0	5	1	-1	-4	nt	nt	nt	nt
CC(Oc1ccc2c3c(c(=O)oc2c1)CCC3)C(=O)NCCCn1ccnc1 (stereo not given)	1	1	12	27*	-2	-3	-1	-6	39*
C=CC[n+]1ccn(-c2nc3ccccc3nc2[N-]S(=O)(=O)c2cccs2)c1	36	33	13	22*	-4	-2	9	-6	16*
Cc1nn2c(-c3ccc(F)cc3)ccnc2c1Cl	-11	-4	15	59*	-2	-3	-4	-5	70*
O=C(O)COc1ccccc1/C=N/n1c(C2CCCCC2)n[nH]c1=S	-21	-7	6	27*	-4	-3	53*	-8	40*
O=C(Nc1nc(COc2ccccc2)cs1)c1ccccc1F	-18	-8	10	-6	-2	nt	nt	nt	nt
COCC(=O)Nc1nnc(SCC(=O)NCc2cccs2)s1	-2	-5	7	22*	-3	-3	53*	-3	38*
O=C1C(=O)N(Cc2cccnc2)C(c2ccccn2)/C1=C(/O)c1ccccc1 (stereo not given)	13	-1	7	44*	0	-4	62*	-4	50*
O=[N+]([O-])c1cc(C(F)(F)F)cc([N+](=O)[O-])c1NCCNC(=S)Nc1cccc(F)c1	12	7	10	-4	-2	nt	nt	nt	nt
Cn1c(=O)n(C)c2cc(/C=N/N=C3/NC(=O)C(CC(=O)O)S3)ccc21 (stereo not given)	-3	-8	12	22*	-4	-1	7	-4	37*
O=C(COC(=O)CNC(=O)c1ccc(Br)o1)Nc1ccccc1OC(F)F	-3	9	6	2	-3	nt	nt	nt	nt
CCCc1cc(=O)oc2c3c(cc(OCC(=O)N4CCC[C@H]4C(=O)O)c12)OC(C)(C)CC3	-27	2	43	45*	0	-3	71*	-5	50*
COc1ccc(-c2n[nH]c(=S)n2-c2cc(OC)ccc2OC)cc1	-15	3	27	1	-3	nt	nt	nt	nt
CN(Cc1ccccc1)CC(O)COc1ccc(CNCc2nccn2C)cc1 (stereo not given)	26	-5	-2	12*	-4	-4	-6	-4	14*
CCOc1ccc2nc(SCC(=O)NCc3ccc(S(N)(=O)=O)cc3)[nH]c2c1	3	5	5	-4	-3	nt	nt	nt	nt
COc1ccc(C(=O)N2CCCC(O)C2)cc1OC1CCN(C(C)C)CC1 (stereo not given)	-5	4	-1	-4	-4	nt	nt	nt	nt
CCOC(=O)c1sc(NC(=O)CCN2CCN(CC)CC2)c(C(=O)OCC)c1C	24	-40	-16	14*	0	-4	0	-5	27*
SMILES	DNA FID counter	NS3 helicase inh	UBC9 SUMO inh	VIM-2 inhibitor	IMP-1 inh-1	IMP-1 inh-2	VIM-2 FRET inh	TEM-1 counter	VIM-2 confirm 2
CCC(C)c1ccc(NC(=S)N2CCN(C(=O)C3CCCO3)CC2)cc1 (stereo not given)	-33	0	-9	-1	-2	nt	nt	nt	nt
COc1ccc(Nc2ncnc3c2c(C)c(C)n3CCCN(C)C)cc1	3	6	1	-2	-2	nt	nt	nt	nt
O=C(Nc1ccccc1)c1cc([N+](=O)[O-])ccc1NCc1cccnc1	-8	-1	-9	-2	-2	nt	nt	nt	nt
C=CCn1c2ccccc2c2nnc(SCCN3CCCCC3)nc21	0	-8	12	19*	-2	-4	4	-8	22*
COc1cccc(-c2coc3c(C)c4oc(=O)c(CCC(=O)O)c(C)c4cc23)c1	-22	-14	22	15*	-3	-3	6	-10	22*
O=C(Nc1nnc(-c2ccco2)s1)c1ccccc1	-2	11	9	-3	-3	nt	nt	nt	nt
CCC(C)NC(=O)c1cc2c(=O)n(CC)c3ccccc3c2s1 (stereo not given)	-26	0	3	8.0*	-1	nt	nt	nt	nt
O=C(O)c1cccc(NC(=S)N/N=C/c2cccc(O)c2)c1	1	1	-2	32*	-3	-5	28*	-9	16*
c1cn(CCCNc2ncnc3sc4c(c23)CCC4)cn1	1	-10	32	28*	-2	-3	-10	-8	56*
CCc1c(C)nc2ncnn2c1NCCc1ccc(OC)c(OC)c1	-10	-1	12	34*	-1	-2	-2	-4	55*
O=c1[nH]c(CN2CCN(c3ccc(F)cc3)CC2)nc2ccccc12	-7	-2	1	55*	-4	-4	-2	-7	-1
CC(=O)N1CN(CCCn2ccnc2)Cc2c1sc1c2CCCC1	18	10	9	26*	-5	-2	-8	-5	46*
COc1ccccc1OCC(=O)NCCCn1ccnc1	3	-12	15	-4	1	nt	nt	nt	nt
N=C(N)c1ccc(Cl)cc1	-2	4	5	-3	-1	nt	nt	nt	nt
CCOC(=O)C1CCN(C(=O)CCn2c(=O)c3cccn3c3cccnc32)CC1	-28	-1	-17	4	-3	nt	nt	nt	nt
CCCCn1c(-c2nn(C)c(C)c2Cl)n[nH]c1=S	-14	-7	11	36*	-3	-3	66*	-8	46*
